Test results as given in ChEMBL document CHEMBL1759951, “Furostanol saponins from the rhizomes of Dioscorea japonica and their effects on NGF induction” (Bioorg Med Chem Lett, 2011).

Experiments:
C6 = test: Induction of NGF production in rat C6 cells at 20 uM after 24 hrs by ELISA relative to untreated control; assay type: functional
Method in brief: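 C6 glioma cells treated at 20 μM for 24 h; NGF released into C6-conditioned medium quantified by ELISA, reported as percentage of untreated control. Means ± SD from three independent experiments run in triplicate; Student's t-test versus control, p < 0.05.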

[1] = Cytotoxicity against rat C6 cells assessed as viable cells at 20 uM after 24 hrs by MTT assay; assay type: cell-based; conditions: read-out: Activity
Method in brief: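 C6 rat glioma cells exposed to test agent at 20 μM for 24 h; viability read by MTT and expressed as percentage of untreated control. Means ± SD of three independent experiments, each in triplicate; significance versus control by Student's t-test (p < 0.05).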

Structure (SMILES) | Activity (C6) | viability at 24 h, 20 µM [1]
COCC(=O)c1ccc(O)cc1 | 105.6% | 99.8%
CCCCO[C@]1(CO)O[C@H](CO)[C@@H](O)[C@@H]1O | 117.5% | 102%
COc1cc(CC[C@@H](O)C[C@@H](O)CCc2ccc(O)c(OC)c2)ccc1O | 120.7% | 102%
NC(=O)NC1NC(=O)NC1=O (centres undefined) [ALLANTOIN] | 102.4% | 100%
COc1cc(O)cc(CCc2ccccc2O)c1 [BATATASIN IV] | 106.1% | 95%
CC[C@H](CC[C@@H](C)[C@H]1CC[C@H]2[C@@H]3CC=C4C[C@@H](O)CC[C@]4(C)[C@H]3CC[C@]12C)C(C)C [BETA-SITOSTEROL] | 106.1% | 104%
CC1=CC(=O)CC(C)(C)[C@@]1(O)/C=C/[C@@H](C)O [BLUMENOL A] | 122.2% | 101%
C[C@H](CC[C@@]1(O)O[C@H]2C[C@H]3[C@@H]4CC=C5C[C@@H](O[C@@H]6O[C@H](CO)[C@@H](O[C@@H]7OC[C@H](O)[C@H](O)[C@H]7O)[C@H](O)[C@H]6O[C@@H]6O[C@@H](C)[C@H](O)[C@@H](O)[C@H]6O)CC[C@]5(C)[C@H]4CC[C@]3(C)[C@H]2[C@@H]1C)CO[C@@H]1O[C@H](CO)[C@@H](O)[C@H](O)[C@H]1O [COREAJAPONINS A] | 107.2% | 106%
CO[C@]1(CC[C@@H](C)CO[C@@H]2O[C@H](CO)[C@@H](O)[C@H](O)[C@H]2O)O[C@H]2C[C@H]3[C@@H]4CC=C5C[C@@H](O[C@@H]6O[C@H](CO)[C@@H](O[C@@H]7OC[C@H](O)[C@H](O)[C@H]7O)[C@H](O)[C@H]6O[C@@H]6O[C@@H](C)[C@H](O)[C@@H](O)[C@H]6O)CC[C@]5(C)[C@H]4CC[C@]3(C)[C@H]2[C@@H]1C [COREAJAPONINS B] | 132.9% | 98%
Oc1cc(O)cc(CCc2ccccc2)c1 [DIHYDROPINOSYLVIN] | 117% | 105%
CC(=O)CCc1ccc(O)cc1 [RASPBERRYKETONE] | 106.8% | 101%
COc1cc(O)cc(CCc2ccccc2OC)c1 [STILBOSTEMINN] | 104.6% | 104%
